Yeast fitness data for 167 variants are collected here from the RNAGym collection of RNA variant scans (doi:10.1126/science.aae0568).

Variants at the floor of the assay were thinned out.

B1: tRNA (parent)
chain: GUUCCGUUGGCGUAAUGGUAACGCGUCUCCCUCCUAAGGAGAAGACUGCGGGUUCGAGUCCCGUACGGAACG

This data set covers variants of B1. Kind of data set: yeast fitness relative to wild type (ratio to wild type); higher = fitter; tRNA-Arg(CCU), competitive growth, 37 C, YPD. The method, boiled down:
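Start and end populations of a pooled competition were compared by 100-nucleotide paired-end sequencing of gene amplicons. The Saccharomyces cerevisiae strains carried tRNA-Arg(CCU) gene variants at the native genomic locus, synthesised with a 3% per-site mutation rate at 69 sites, and competed in YPD at 37°C for 24 hours in six parallel replicates. Darwinian fitness relative to wild type was based on the change in genotype frequencies. Genotypes required ≥ 100 starting reads, and estimates < 0.5 were set to 0.5.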
As for C5G U8G G63A, the yeast fitness is no more than 0.5. With C5G C24U U26C C31U the figure was 0.749; with C5G U26G C34G A40C C46U, no more than 0.5. Then C5G C31A A45C, with no more than 0.5. As to C5G G17U A45U G68C, the yeast fitness is no more than 0.5.

In the case of C5U A40C, the yeast fitness is 0.851. Then C5G C30U U54A, with 0.601; and C5U A45C C61G, with 0.536. As to C5G U28A C34G C46A, the yeast fitness was no more than 0.5. Turning to C5U A14G G50C U53C C55U A57G, the yeast fitness was no more than 0.5. Then C5U C24G C62G G68C, with no more than 0.5. With C5G C31U G41C A43C C60G the figure was no more than 0.5; with C5G G38C, 0.565. Turning to C5G C27U C46U, the yeast fitness was 0.754. For the variant C5G G6A U47A G68C, the yeast fitness was 0.546.

Turning to C5G G67U, the yeast fitness was found to be 0.859. With C5G U8A the figure was 0.641. With C5G G10A C11G U16G C33G the figure was 0.551. As to C5G U13A C22G C29G A40U U54C C61G G67A, the yeast fitness was no more than 0.5. With C5U A14U U16A C66U the figure was 0.511; with C5U C11U C24U G44C, no more than 0.5; with C5G C29U A42C C55U, no more than 0.5.

Take C5U A21U C29U C30G A70U: the yeast fitness turned out to be 0.543. With C5G C34G C49U C55U the figure was no more than 0.5; with C5G C55G, 0.685; with C5G C11G A15C A65C, no more than 0.5. With C5G C33A G41C the figure was no more than 0.5; with C5G G25A G56A, 0.803; with C5U A14C C46A G63C A69U, no more than 0.5. Then C5U A14G G50C C55U A57G C66U, with no more than 0.5; and C5G U8A A42C G48C, with no more than 0.5. Consider C5U A15G, for which the yeast fitness amounted to 0.912. Then C5U C11U A37G C60G, with 0.581; and C5U C27G C33G A42C U64A, with no more than 0.5. With C5G G25A A65G the figure was 0.763; with C5U A43G C49G A69C, no more than 0.5; with C5G G12A C31U C49G, no more than 0.5. With C5U C27U A45U C60G the figure was no more than 0.5; with C5G G17C G23C, no more than 0.5; with C5U C22U G52A U53C U59G C61G C62U, no more than 0.5.

As for C5G C55A A57U, the yeast fitness is 0.55. Then C5U C27U C34U G44A, with 0.547. With C5G G17C G58C U59C the figure was 0.57; with C5G G25A U54G C55U A70C, no more than 0.5. With C5U C22U C27U A42G C55A C60A A70U, the yeast fitness turned out to be 0.57.

For C5G C11G A14U A15U A69C, the yeast fitness is no more than 0.5.

As for C5G A40C, the yeast fitness turned out to be 0.638. With C5G G23A C31G the figure was no more than 0.5.

On to C5G C11G A14U A15U C29A C60G, for which the yeast fitness was no more than 0.5.

For C5U C11A A21G A70G, the yeast fitness was no more than 0.5.

Turning to C5U A45G G67A, the yeast fitness was found to be 0.743. Then C5G C33U A65C G68C, with no more than 0.5; and C5G G51C U54A A69U, with 0.562; and C5G C34G A69U, with no more than 0.5. Then C5G C11A A40C U64C, with no more than 0.5; and C5G C29G A43C G52A G67A, with no more than 0.5; and C5G G10C U13G A40G U54A, with no more than 0.5. With C5G G10A C30U A42C A70G the figure was no more than 0.5; with C5U A21U A36U A65G, no more than 0.5; with C5G C33A G41C U54C, no more than 0.5. Regarding C5G G25A, the yeast fitness was 0.981.

As for C5G G25C, the yeast fitness is 1.06. In the case of C5G G44A, the yeast fitness came out at 1.02. With C5G G44U the figure was 0.626; with C5U A15G A20U A42G G63C, 0.65; with C5G U26C C29U, no more than 0.5. C5G U13G C29U A40G C60U A65G: the yeast fitness was no more than 0.5. On to C5U C22G A65G, for which the yeast fitness amounted to 0.588.

Take C5G U16C A20G A70U: the yeast fitness was no more than 0.5. Regarding C5U A14C G41C G58C C66U, the yeast fitness stood at 0.523.

Turning to C5G A36C A42G C55U C62G A69U, the yeast fitness was no more than 0.5. Then C5G C11A A14G G25C C29G, with 0.517; and C5G A43G A70G, with 0.537; and C5U C22A A36U, with 0.828.

With C5U A42C G67U, the yeast fitness was 0.69. In the case of C5G C33U G44C, the yeast fitness is no more than 0.5. Then C5G C22A A37G G50C, with 0.55; and C5U C22U C27U C33U, with no more than 0.5. For the variant C5G G17C C46U G50A, the yeast fitness is no more than 0.5. For the variant C5U A14G G51A A65C, the yeast fitness is no more than 0.5. Consider C5G C27G C34G G63C C66U, for which the yeast fitness was no more than 0.5.

As to C5U A21G A42U U54G, the yeast fitness came out at 0.533. Then C5G G9A A14C A37G C62G, with no more than 0.5; and C5U C11A A21G G23C, with no more than 0.5; and C5U A21G C27U G41A C66A, with no more than 0.5. Then C5U A15U U19C, with 0.672; and C5G C24G C30G C31U U35A A36U G44A C60U A70C, with no more than 0.5.

As to C5G C46A A57G, the yeast fitness amounted to 0.705. For the variant C5G C11G A42C C49U C62A, the yeast fitness is no more than 0.5. With C5G U47C C66U the figure was 0.627; with C5U C22U C27G A65U, no more than 0.5; with C5G G10C G52A U54A, 0.55.

Consider C5U A21U C30G G52A A70U, for which the yeast fitness is 0.534.

With C5G A36G A43U, the yeast fitness turned out to be 0.549.

On to C5U C22G C29A A45U G58C, for which the yeast fitness was no more than 0.5. Then C5G C11U A42G C49U, with 0.548; and C5G G12A A14G U35A, with no more than 0.5. Consider C5G G9C A43G A70U, for which the yeast fitness was no more than 0.5. With C5G U7C A36C A57U C61A C66G the figure was no more than 0.5; with C5G G48A, 0.978; with C5G G9C U35G C66U, no more than 0.5. As for C5U C11G A15U U32A U35G C55A C61G, the yeast fitness was no more than 0.5. On to C5G G9A C30G, for which the yeast fitness is no more than 0.5. With C5U C24U G52U C55A the figure was no more than 0.5; with C5G U7C G23A, no more than 0.5. For the variant C5G G12C C33U G68C, the yeast fitness is 0.612. With C5U C27U G58A C60G the figure was no more than 0.5; with C5G A43U, 0.719; with C5G A43C, 0.744. In the case of C5G C30G, the yeast fitness worked out at 0.523. With C5G C46A G48A U64G, the yeast fitness came to 0.546. Take C5U A45U C49A: the yeast fitness is 0.696. Turning to C5U C24U C33U G44C G68A, the yeast fitness was no more than 0.5.

With C5G U26C C34G U54C, the yeast fitness is no more than 0.5.

In the case of C5U C11A C22G C55G C60G, the yeast fitness came to 0.997.

C5G U7G: the yeast fitness is 0.564.

For C5G U7A, the yeast fitness amounted to 0.792. Then C5G C30A C34G, with no more than 0.5. Take C5G G9C A20G A40C G58A: the yeast fitness was no more than 0.5. As for C5U A21U A57U C60A, the yeast fitness is no more than 0.5. Then C5U C11A C66G, with 0.613; and C5U C11G C22U C30G G58C C60G, with no more than 0.5; and C5U A14C C34G A37U A40U C66U, with no more than 0.5. Then C5G C30U A65U, with no more than 0.5. With C5G C34U C66U the figure was no more than 0.5.

C5U A43G A69C: the yeast fitness worked out at 0.72.

On to C5G A65U C66G, for which the yeast fitness is no more than 0.5. Consider C5U A14G G50C C55U A57G, for which the yeast fitness was 0.675. For C5U A20U C30A G67A A70G, the yeast fitness worked out at 0.657.

On to C5G U28C U35A, for which the yeast fitness worked out at 0.545. With C5G G17A G18A the figure was 0.553; with C5U A14C U19C, 0.528; with C5G C30G G56C C61U A65C, 0.616. On to C5G U35C G44C C62A G68C A69U, for which the yeast fitness is no more than 0.5.

As for C5G C27G C33U G56A A69U, the yeast fitness worked out at 0.52. With C5U A21U U32G the figure was no more than 0.5. With C5G C11A A20C C29U, the yeast fitness is no more than 0.5. Regarding C5G C11U A45C, the yeast fitness was no more than 0.5.

Regarding C5G U59G G63C, the yeast fitness was no more than 0.5.

For C5G C11U C29A, the yeast fitness was 0.53. Then C5G G51C C55G A57U C66U, with no more than 0.5; and C5U A14U C31A C46U G48A C49U, with 0.568; and C5U C24A U26C A40G G56A, with no more than 0.5. With C5G A65C the figure was 0.775; with C5G U32A A70U, no more than 0.5. For the variant C5G G25C C62U, the yeast fitness is 0.721.

On to C5U C24U A40G, for which the yeast fitness came out at 0.637. Then C5U C24U A40C, with 0.634. As for C5G A42G, the yeast fitness came out at 0.701. Consider C5G C30G A65C C66U, for which the yeast fitness is no more than 0.5.

Consider C5U C24A G39C A70C, for which the yeast fitness was no more than 0.5. Turning to C5G G9C C29U C30U C55A A65G, the yeast fitness was no more than 0.5. Then C5G U19G C22U A43G C49G, with no more than 0.5. With C5U A21C C31G G68C, the yeast fitness is no more than 0.5. With C5U A15G A20C U26C G41C G52C A57U A65U the figure was no more than 0.5; with C5G U8G A20C, no more than 0.5; with C5G C46U G67A, 0.683. Consider C5U C27A A42U C49G, for which the yeast fitness came out at 0.763. With C5G U8A A15G G41C U47A the figure was no more than 0.5.

For the variant C5G C11G C31G, the yeast fitness was no more than 0.5. Then C5U C29A A37U G38A, with no more than 0.5; and C5G U7C C11G G23C U26C C27U A42U, with no more than 0.5. In the case of C5G A36U C46G C62A A69C, the yeast fitness is no more than 0.5. For C5G C11G C34U, the yeast fitness amounted to 0.576.

On to C5G C29G G41C, for which the yeast fitness is no more than 0.5.

In the case of C5G C11U C22A, the yeast fitness is no more than 0.5. On to C5U A36G C55G C66G, for which the yeast fitness is no more than 0.5.
